HSF1 activator: increases HSF-1 driven luciferase reporter signal; hit rate 1.7% among 300,000; NIH3T3-HGL HSF-1 luciferase reporter, MG132, 8 h; 100% = twice DMSO control signal; activation, % at 9 µM;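 active = mean replicate activation of at least 50% with a set share of replicates each reaching 50%; inconclusive = only one of those two conditions met; inactive = mean below 50% and too few replicates reaching it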;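 also: 0% = median of the neutral control wells and 100% = twice that signal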
MITF TRPM1 HTS: increases MITF-driven TRPM1 promoter luciferase signal; AID 588334; SK-MEL-5 TRPM1-promoter luciferase, 24 h; % of positive control, neutral wells = 0; hit rate 0.75% among 300,000; activation, % at 12.5 µM;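 active = mean activation of at least 80% with every replicate also reaching 80%; inconclusive = mean reaches 80% but some replicate falls short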;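 also: 0% = neutral control wells and 100% = parthenolide positive control wells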
Wnt act: Wnt/beta-catenin pathway activation; Wnt/beta-catenin reporter cell assay, activator, plate reader; activation, % at 9.35 µM; hit rate 1.2% among 300,000; AID 743398; in the data active = activation above about 30%, passing the limit was not always enough; inconclusive = no clear call, values can overlap the other calls;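 also: 0% = neutral control wells and 100% = positive control wells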
SR-BI uptake up: activators of SR-BI mediated HDL lipid uptake; AID 504775; CHO ldlA[mSR-BI] cells, DiI-HDL uptake fluorescence, 3 h; 100 = double the neutral-control signal; hit rate 0.096% among 320,000; activation, % at 12.5 µM;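 active = mean replicate activation of at least 60% and every replicate at or above 60%; inconclusive = mean or all-replicate condition met, but not both; inactive = mean below 60% and not all replicates reaching 60%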;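 also: 0% = median plate neutral-control signal and 100% = twice that signal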
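Material – SR-BI-overexpressing, LDLR-lacking CHO cells · Medium – BSA-supplemented, HEPES-buffered Ham's F12, pH 7.4 · Doses – single concentration · Times – compound with DiI-HDL co-incubation, 3 h at 37 °C · Measured by – bottom-read fluorescence, 550/595 nm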
SR-BI HDL uptake: mouse SR-BI HDL lipid transfer inhibition; ldlA[mSR-BI] CHO cells, DiI-HDL uptake fluorescence, 3 h; inhibition, % at 12.5 µM; hit rate 0.96% among 320,000;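 active = mean replicate inhibition of at least 70% and a set share of replicates each scoring 70 or more; inconclusive = meets just one of the two criteria; inactive = fails both criteria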;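 also: 0% = median of neutral control wells and 100% = median of positive control wells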
Target sequence (Q61009 whole entry, looked up): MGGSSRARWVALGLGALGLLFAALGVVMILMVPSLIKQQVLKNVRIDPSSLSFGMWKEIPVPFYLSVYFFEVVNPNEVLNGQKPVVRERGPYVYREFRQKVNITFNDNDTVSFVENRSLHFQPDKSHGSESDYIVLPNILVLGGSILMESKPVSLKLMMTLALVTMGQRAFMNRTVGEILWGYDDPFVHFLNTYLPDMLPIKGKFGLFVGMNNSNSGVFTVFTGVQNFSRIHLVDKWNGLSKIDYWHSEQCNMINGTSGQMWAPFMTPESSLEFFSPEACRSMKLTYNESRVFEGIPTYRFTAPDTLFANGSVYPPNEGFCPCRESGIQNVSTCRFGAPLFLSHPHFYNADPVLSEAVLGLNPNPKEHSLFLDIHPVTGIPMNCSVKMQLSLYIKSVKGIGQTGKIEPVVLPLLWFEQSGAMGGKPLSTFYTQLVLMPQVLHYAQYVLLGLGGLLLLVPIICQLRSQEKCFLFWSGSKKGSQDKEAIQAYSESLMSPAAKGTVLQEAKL
The depositor's hits bear a star; ? = inconclusive; · = no result shown. Only some compounds are listed: those with a hit (about 3.6% of all), similar ones and a draw of the others.

SMILES	HSF1 activator	MITF TRPM1 HTS	Wnt act	SR-BI uptake up	SR-BI HDL uptake
COc1cccc(CNC(=O)[C@H]2CCCN2C(=O)[C@H]2CCCN2C(=O)c2ccc(F)c(C(F)(F)F)c2)c1	·	·	-6	·	·
O=C(Nc1cccc([N+](=O)[O-])c1)c1[nH]ncc1Cl	52*	30	22	8	-8
COc1ccc(C2Nc3ccccc3C(=O)N2c2ccc(C)cc2)cc1Cn1nnc2ccccc21 (configuration not stated)	46	98*	14	-8	8
Cc1[nH]c2ccccc2c1C(=O)CSc1nc2ccccc2[nH]1	46	28	6	-29	29
COc1ccc(C2Nc3ccccc3C(=O)N2c2ccc(C)cc2)cc1Cn1cc([N+](=O)[O-])cn1 (configuration not stated)	47	91*	7	9	-9
O=C(NC1CCCCC1)c1cc(-c2ccco2)on1	29	24	26	-3	3
CCCCNC(=O)Nc1nnc(C(C)(C)C)s1	56*	8	-4	30	-30
OCCCCNCc1ccc(OCc2ccc(Cl)cc2Cl)cc1	15	6	·	2	-2
Clc1ccc(-c2nnc(SCc3ccon3)o2)c(Cl)c1	58*	38	·	37	-37
O=C(NC(=S)Nc1ccc2c(c1)OCO2)c1ccccc1	57*	74	·	-11	11
COc1ccc(CCNCc2cc(C)n(-c3ccc(OC)cc3)c2C)cc1	67*	5	3	3	-3
C=C1CC2(OC1=O)c1ccccc1CCc1ccccc12	60*	-107	-23	-16	16
O=C(CNC(=O)c1ccco1)N=Nc1c(O)[nH]c2ccc(Br)cc12	10	5	-1	12	-12
O=C(NC1CCCC1)C1C(c2ccc(C(F)(F)F)cc2)=Nc2ccccc2N1C(=O)c1cc2ccccc2[nH]1 (configuration not stated)	·	·	6	·	·
CCCCCNC(=O)C(C1CC1)n1c(=O)c(-c2ccccc2)nc2ccccc21 (configuration not stated)	·	·	-1	·	·
Nc1ccccc1SC(CC(=O)c1ccccc1)c1ccc([N+](=O)[O-])cc1 (configuration not stated)	·	·	80*	·	·
C=CCn1c(C)cc(C(=O)CSc2nc(N)cc(N)n2)c1C	66*	-4	0	14	-14
Cc1ccccc1CN1C(=O)CN(S(C)(=O)=O)CC1(C)C(=O)NCc1ccccc1 (configuration not stated)	·	·	-2	·	·
CNC(=S)Nc1cc2oc3ccccc3c2cc1OC	-5	2	4	-94	94*
Cc1cc(C)cc(OC(=O)CS(=O)c2ccc(C(F)(F)F)cc2[N+](=O)[O-])c1 (configuration not stated)	171*	·	10	19	-19
O=C(C(=O)N1CCC(Cc2ccccc2)CC1)c1cccs1	·	·	-3	·	·
C[C@@H]1CN([C@@H](C)CO)C(=O)c2cc(NS(C)(=O)=O)ccc2O[C@@H](C)CCCCO[C@H]1CN(C)Cc1ccc2c(c1)OCO2	·	·	-1	·	·
O=C(Nc1cccc(NC(=O)c2cccc(F)c2)n1)c1cccc(F)c1	6	29	21	-87	87*
COC(=O)c1cc2c(c3c4cc(OC)ccc4n(S(C)(=O)=O)c13)C(=O)N(C)C2	·	·	-3	·	·
CC(C)OP(=O)(Nc1cccc2ccccc12)OC(C)C	-1	-4	67*	13	-13
SMILES	HSF1 activator	MITF TRPM1 HTS	Wnt act	SR-BI uptake up	SR-BI HDL uptake
Brc1ccc(-c2nc(-c3ccncc3)no2)cc1	12	66	?	3	-3
C=CCN1CC(=O)N2C(c3ccccc3)c3[nH]c4ccccc4c3C[C@H]2C1=O (some centres not stated)	17	-9	9	-78	78*
O=C(Nc1nnc(-c2cccs2)s1)c1cccc(F)c1	·	32	39*	-1	1
Cc1ccc(-c2nc3[nH]c(=O)cc(NC(=O)C(C)C)n3n2)cc1	-4	-3	7	26	-26
Oc1ccccc1-c1nnc(COc2ccccc2)o1	6	71	18	-1	1
O=C(CSc1ccc(F)cc1)Nc1ccc(C2SCCS2)cc1	60*	·	9	12	-12
CCCC12CN3CC(C)(CN(C1)C3c1cccs1)C2=O (configuration not stated)	62*	·	1	·	·
Cc1ccc(C)c(OCCn2nnc3ccccc32)c1	23	·	0	2	-2
Cc1c(C(=O)NCc2cccs2)sc(=O)n1Cc1ccc(S(C)(=O)=O)cc1	·	·	-3	·	·
COc1ccccc1Cc1c(-c2ccc(C#N)cc2)nc2c3ccccc3ccn12	·	·	5	·	·
CN(C)C1CN(Cc2cn(Cc3ccc(F)cc3)nn2)S(=O)(=O)C1 (configuration not stated)	·	·	-2	·	·
c1ccc(-c2nnc3oc(-c4cccs4)nn23)cc1	·	·	-1	·	·
Cc1cc(C)n(CCNC(=O)c2ccc3c(c2)OCO3)n1	58*	·	4	·	·
Cc1cc(Sc2ncnc(N)c2[N+](=O)[O-])ncn1	65*	-77	·	6	-6
CC1=C(Sc2nc3ccccc3[nH]2)C(=O)NC(C)(C)C1	60*	4	4	6	-6
COc1cccc(Nc2nc(-c3cccnc3)cs2)c1	36	81*	17	-20	20
Cc1ccc(C(C)C)c(OCc2ccc(C(=O)N/N=C/c3ccc(O)c(O)c3)cc2)c1	-29	-26	·	-82	82*
COc1cc(CNC(=O)Nc2cccn3nc(COCCO)nc23)cc(OC)c1OC	·	·	1	·	·
COc1ccc(N2C(=O)C(Cl)=C(Oc3cccc(OC)c3)C2=O)cc1	136*	-19	·	-39	39
C=CCN1CC(COc2ccc(OC)cc2)OCCS1(=O)=O (configuration not stated)	·	·	-3	·	·
COc1cc(CO)ccc1OCc1ccc(Cl)nc1	20	·	36*	4	-4
Cc1ccc(NC(=O)CCCCCN2C(=O)c3ccccc3C2=O)nc1	54*	8	-5	11	-11
Cc1cc(Oc2cccnc2)ccc1NC(=O)CCc1c[nH]c2ccccc12	·	·	0	·	·
O=C(N/N=C/c1ccco1)C1(O)c2ccccc2-c2ccccc21	56*	·	-3	·	·
CCNC(=O)N1C[C@H]2CON(C)[C@H]2C[C@H]1c1ccc(N2CCCCC2)cc1	·	·	-6	·	·
SMILES	HSF1 activator	MITF TRPM1 HTS	Wnt act	SR-BI uptake up	SR-BI HDL uptake
Fc1ccc2nc(Nc3nc4cc5c(cc4s3)OCO5)sc2c1	36	54	·	-5	5
C/C(=N/OCc1ccc(Br)cc1)c1ccccn1	84*	117*	18	-17	17
C[C@H]1CN([C@@H](C)CO)C(=O)c2cc(Br)cnc2O[C@H]1CN(C)C(=O)c1ccc2c(c1)OCO2	·	·	-1	·	·
CC1(C(=O)NCc2ccccc2)CCC(=O)N1CCCn1ccnc1 (configuration not stated)	·	·	0	·	·
CC(C)(CNC(=O)/C=C/c1ccc(F)cc1)CNC(=O)/C=C/c1ccc(F)cc1	76*	14	·	-53	53
C=CCNC(=O)Nc1ccc2oc(C)nc2c1	1	9	·	30	-30

High-throughput results as filed in PubChem.
